From ChEMBL document CHEMBL1821614, “Synthesis and biological evaluation of novel Mannich bases of 2-arylimidazo[2,1-b]benzothiazoles as potential anti-cancer agents” (Eur J Med Chem, 2011) come the findings set out here.

The IC50 is the point on the concentration scale where inhibition reaches its midpoint. Higher therefore signals weaker potency.

The structures appear in SMILES notation. Activity calls are given as the source filed them. The calls are words filed in the database; no cut-off is given here.

Assay [1] in a line: Cytotoxicity against human HEK cells after 24 hrs by MTT assay. Conditions: HEK293, 24 h. It is filed as cell-based. For orientation: Tetrazolium assays rely on reduction of a dye to a coloured formazan, in cell work by metabolically active cells.
Assay [2] deals with HepG2. The assay is described as follows: Cytotoxicity against human HepG2 cells after 24 hrs by MTT assay. In kind it is functional, cell-based. Conditions: HepG2, 24 h. The method in brief: (§1)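 Cells were grown in DMEM with 10% FCS, penicillin and streptomycin at 37 °C under 5% CO2. They were seeded at 10,000 cells/well, left overnight, then treated 24 h. Medium was replaced with fresh medium, MTT was added and plates were held 2 h at 37 °C. Absorbance was read at 570 nm. Single-point runs used 4 µM. Data come from three independent experiments as mean ± S.D.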

For assay [3], the system named is MCF7. The assay is described as follows: Cytotoxicity against human MCF7 cells after 24 hrs by MTT assay. In kind it is functional, cell-based. Conditions: MCF7, 24 h. The method in brief:
as §1

Assay [4] has as its system HeLa. The experiment in a line: Cytotoxicity against human HeLa cells after 24 hrs by MTT assay. It is filed as functional, cell-based. Put shortly:
as §1

The test system of assay [5] is HepG2. The assay is described as follows: Selectivity ratio of IC50 for human HEK cells to IC50 for human HepG2 cells. Put shortly:
(§2)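 Selectivity index was calculated as the MTT IC50 in normal HEK cells divided by the IC50 in the given cancer line.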

For assay [6], the system named is HepG2. The experiment in a line: Induction of cell cycle arrest in human HepG2 assessed as accumulation at G0/G1-phase at 4 uM after 24 hrs by propidium iodide staining based FACS analysis. In kind it is functional. The method in brief:
(§3)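 HepG2 cells were seeded at 5 × 10^5 per 60 mm dish and grown 24 h. Compound was added at 4 µM for a further 24 h. Cells were harvested with trypsin-EDTA, fixed in ice-cold 70% ethanol 30 min at 4 °C and treated with RNase A 30 min at 37 °C. They were stained with propidium iodide/citrate/Triton X-100 solution and phase distribution was read by flow cytometry.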
(Flow cytometry measures light scatter and fluorescence of single cells or particles in a stream.)

For assay [7], the system named is HepG2. The experiment in a line: Induction of cell cycle arrest in human HepG2 assessed as accumulation at S-phase at 4 uM after 24 hrs by propidium iodide staining based FACS analysis. It is filed as functional. The method in brief:
as §3

Assay [8] concerns HepG2. The experiment in a line: Induction of cell cycle arrest in human HepG2 assessed as accumulation at G2/M-phase at 4 uM after 24 hrs by propidium iodide staining based FACS analysis. In kind it is functional. Put shortly: as §3
For assay [9], the system named is HepG2. The experiment in a line: Cytotoxicity against human HepG2 cells at 4 uM after 24 hrs by MTT assay. In kind it is functional, cell-based. Put shortly:
as §1

The test system of assay [10] is MCF7. The assay is described as follows: Cytotoxicity against human MCF7 cells at 4 uM after 24 hrs by MTT assay. It is filed as functional, cell-based. Put shortly:
as §1

Assay [11] deals with HeLa. The experiment in a line: Cytotoxicity against human HeLa cells at 4 uM after 24 hrs by MTT assay. In kind it is functional, cell-based. Put shortly: as §1
Assay [12] has as its system MCF7. The experiment in a line: Selectivity ratio of IC50 for human HEK cells to IC50 for human MCF7 cells. The method in brief: as §2
The test system of assay [13] is HeLa. The assay is described as follows: Selectivity ratio of IC50 for human HEK cells to IC50 for human HeLa cells. The method in brief:
as §2

The subject of assay [14] is HepG2. The assay is described as follows: Upregulation of Chk2 protein in human HepG2 cells at 4 uM after 24 hrs by Western blot analysis. In kind it is functional, cell-based. The method in brief:
(§4)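 HepG2 cells exposed 24 h to compounds at 4 µM, with an untreated control and a YM-201627 reference. Lysates were resolved at 50 µg protein per lane on 12% SDS-PAGE and transferred to PVDF. Membranes were blocked 2 h at RT in TBST with 5% blocking powder, probed with primary antibody at 4 °C overnight and then HRP secondary (1:2000) 1 h at RT. Detection by chemiluminescence, with β-actin as loading control.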
Background: Immunoblotting shows a protein as a band on a membrane.

Assay [15] deals with HepG2. The experiment in a line: Down regulation of p38 MPAK protein in human HepG2 cells at 4 uM after 24 hrs by Western blot analysis. In kind it is functional, cell-based. The method in brief:
as §4

Assay [16] deals with HepG2. The assay is described as follows: Down regulation of phosphorylated JNK protein in human HepG2 cells at 4 uM after 24 hrs by Western blot analysis. In kind it is functional, cell-based. Put shortly: as §4
Assay [17] deals with HepG2. The experiment in a line: Down regulation of c-jun protein in human HepG2 cells at 4 uM after 24 hrs by Western blot analysis. In kind it is functional, cell-based. Put shortly: as §4
In assay [18] the test system is HepG2. The assay is described as follows: Down regulation of […] protein in human HepG2 cells at 4 uM after 24 hrs by Western blot analysis. It is filed as functional, cell-based. The method in brief: as §4
For assay [19], the system named is HepG2. The experiment in a line: Antiproliferative activity against human HepG2 cells assessed as down regulation of NF-kappaB protein at 4 uM after 24 hrs by Western blot analysis. It is filed as functional, cell-based. Put shortly: as §4
The subject of assay [20] is HepG2. The assay is described as follows: Down regulation of PKCalpha protein in human HepG2 cells at 4 uM after 24 hrs by Western blot analysis. In kind it is functional, cell-based. Put shortly: as §4
Assay [21] deals with HepG2. The assay is described as follows: Induction of apoptosis in human HepG2 cells assessed as caspase3 activation at 4 uM by fluorimetric analysis. It is filed as functional, cell-based. The method in brief: (§5)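 HepG2 cells were treated with compound at 4 µM, with an untreated control. Lysates were mixed with 2× reaction buffer containing DTT, caspase-3 substrate was added and the mix was incubated 1 h at 37 °C. Fluorescence was read at ex 400/em 505 nm and expressed as activity relative to the untreated control.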

The test system of assay [22] is HepG2. The experiment in a line: Induction of apoptosis in human HepG2 cells assessed as caspase3 activation at 4 uM by fluorimetric analysis relative to control. In kind it is functional. Put shortly: as §5
For assay [23], the system named is HepG2. The experiment in a line: Induction of cell cycle arrest at G2/M phase in human HepG2 cells assessed as down regulation of cyclin B1 at 4 uM after 24 hrs by Western blot analysis.

As for `CCOc1ccc2c(c1)sc1nc(-c3ccccc3)c(CN3CCCC3)n12`, the IC50 in assay [1] came to 18.8 µM; in assay [2], 3.76 µM; in [3], 3.76 µM; in [4], 4.3 µM. For the same compound, in assay [5], the Ratio IC50 was found to be 5. Moreover, the Activity in assay [6] amounted to 60.12%; in [7], 12.64%; in assay [8], 27.23%. The result in [9], in assay [10] and in assay [11] was Active.
For `c1ccc(-c2nc3sc4ccccc4n3c2CN2CCCC2)cc1`, the IC50 in assay [1] was found to be 18.5 µM; in [2], 3.01 µM; in assay [3] it was 3.87 µM; in assay [4], 4.65 µM. In addition, the Ratio IC50 was 6.15 in [5], 4.78 in [12] and 3.98 in [13]. Moreover, the Activity in assay [6] turned out to be 60.2%; in [7], 10.52%; in [8] it was 29.27%. Besides, the outcome in assay [9], in [10] and in assay [11] was Active.
Take `Cc1ccc2c(c1)sc1nc(-c3ccccc3)c(CN3CCCC3)n12`: the concentration for half-maximal inhibition (IC50) in [1] came to 17.5 µM; in assay [2] it was 3.6 µM; in assay [3] it was 3.8 µM; in assay [4], 8.09 µM. For the same compound, the “Ratio IC50” value in [5] stood at 4.86; in assay [12], 4.6; in assay [13] it was 2.163. The Activity in assay [6] worked out at 73.97%; in [7], 7.13%; in [8], 18.95%. The result in assay [9], in assay [10] and in assay [11] was Active.
As for `CCN(CC)CCOc1cccc(-c2cn3c(n2)sc2ccccc23)c1.Cl.Cl`, the 50% inhibitory concentration (IC50) in assay [1] came to 17.5 µM; in assay [2], 2.02 µM; in [3], 3.59 µM; in assay [4] it was 4.3 µM. Besides, the “Ratio IC50” value in assay [5] was found to be 8.663; in assay [12], 4.87; in [13] it was 4.069. Also, the Activity came out at 64.19% in assay [6], 13.37% in assay [7] and 22.43% in [8]. The result in assay [9], in assay [10] and in assay [11] was Active.
As for `Clc1ccc(-c2nc3sc4ccccc4n3c2CN2CCCC2)cc1`, the 50% inhibitory concentration (IC50) is 21.2 µM in [1], 3.46 µM in assay [2], 4.07 µM in assay [3] and 4.33 µM in [4]. The Ratio IC50 is 6.12 in [5], 5.2 in assay [12] and 4.89 in assay [13]. In addition, the values for the Activity in assay [6], in [7] and in assay [8] were 81.75%, 4.58% and 13.66%, respectively. Further, the outcome in [9], in assay [10] and in assay [11] was Active.
Regarding `CCOc1ccc2c(c1)sc1nc(-c3ccccc3)c(CN3CCOCC3)n12`, the half-inhibitory concentration (IC50) in assay [1] was 21 µM; in assay [2] it was 3.52 µM; in assay [3], 4.2 µM; in assay [4] it was 5.89 µM. Further, the values for the Ratio IC50 in assay [5], in assay [12] and in assay [13] were 5.97, 5 and 3.57, respectively. Also, the Activity in assay [6] came to 73.54%; in assay [7] it was 5.99%; in assay [8], 20.46%. In addition, the outcome in assay [9], in assay [10] and in [11] was Active.
For `Cc1ccc2c(c1)sc1nc(-c3ccccc3)c(CN3CCOCC3)n12`, the half-inhibitory concentration (IC50) in assay [1] was 19 µM; in assay [2], 3.29 µM; in [3] it was 3.8 µM; in assay [4] it was 7.59 µM. The Ratio IC50 in assay [5] amounted to 5.78; in assay [12], 5; in [13], 2.5. The figures for the Activity in assay [6], in [7] and in assay [8] were 70.89%, 8.2% and 20.9%, respectively. Besides, the outcome in [9], in assay [10] and in assay [11] was Active.
As for `CCOc1ccc2c(c1)sc1nc(-c3ccccc3)c(CN3CCN(c4ccccn4)CC3)n12`, the IC50 in assay [1] is 16 µM; in assay [2] it was 2.84 µM; in [3], 4.45 µM; in assay [4], 4.36 µM. Further, the Ratio IC50 was 5.63 in assay [5], 3.59 in assay [12] and 3.67 in assay [13]. The results for the Activity in assay [6], in assay [7] and in assay [8] were 55.24%, 13.42% and 31.33%, respectively. Besides, the result in [14], in [15], in [16], in assay [17], in [18] and in [19] was Active. The outcome in [20], in [21], in assay [9], in assay [10], in assay [11] and in assay [23] was Active. Moreover, the “fold change (FC)” value in assay [22] turned out to be 2.
